# Laboratory results from ChEMBL document CHEMBL5724801, “EUbOPEN Chemogenomics Library - Multiplex” (2024).
# “And” between values parts separate entries of the source, which are not always exact repeats. Equal values may be shown once.
# System: U2OS
# Test: Multiplex assay against U2OS
# Assay type: toxicity, cell-based
# Conditions: human, 12 h, 1 µM, compound concentration 1 uM
# How it was run: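 Four dyes were applied at seeding to live cells: Hoechst33342, BioTracker Green Microtubule Cytoskeleton Dye, MitoTracker Red and Annexin V Alexa Fluor 680. Imaging after compound addition used a CQ1 microscope at 37°C and 5% CO2. CellPathfinder machine-learning gating then sorted cells into Hoechst high-intensity objects or normal cells, normal cells into healthy, pyknosed or fragmented nuclei, and pyknosed cells into mitotic or apoptotic, with tubulin, mitochondrial-mass and membrane-permeability phenotypes given as per cents of healthy-nucleus cells.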
SMILES,Population Apoptotic (%),Population Fragmented Nuclei (%),Population Healthy Nuclei (%),Population Hoechst High Intensity Objects (%),Population Membrane Permeable-Phenotype (%),Population Mitochondria Different-Phenotype (%),Population Mitotic Cells (%),Population Normal (%),Population Pyknosed Nuclei (%),Population Tubulin-Different-Phenotype (%)
CC(C)Oc1ccc(F)c(-c2cnc(N)c(C(=O)Nc3cnccc3N3CCC[C@@H](C(=O)O)C3)n2)c1,45.71% and 37.5%,1.25% and 5.73%,90.02% and 84.08%,0%,0.28% and 7.58%,0% and 6.82%,54.29% and 62.5%,100%,8.73% and 10.19%,0.28% and 0%
CN[C@@H](C)C(=O)N[C@H](C(=O)N1CCC[C@H]1C(=O)Nc1snnc1-c1ccccc1)C1CCCCC1 [GDC-0152],60% and 89%,25% and 21%,61% and 60%,5% and 11%,51% and 50%,24% and 38%,–,94% and 88%,13% and 17%,47% and 52%

# Same assay, conditions: human, 12 h, 1 µM, compound concentration 1 uM
row,SMILES,Total Cell Count
1,CC(C)Oc1ccc(F)c(-c2cnc(N)c(C(=O)Nc3cnccc3N3CCC[C@@H](C(=O)O)C3)n2)c1,401 and 157
2,CN[C@@H](C)C(=O)N[C@H](C(=O)N1CCC[C@H]1C(=O)Nc1snnc1-c1ccccc1)C1CCCCC1 [GDC-0152],176 and 121

# Same assay, conditions: human, 12 h, 10 µM, compound concentration 10 uM
SMILES,Population Apoptotic (%),Population Fragmented Nuclei (%),Population Healthy Nuclei (%),Population Hoechst High Intensity Objects (%),Population Membrane Permeable-Phenotype (%),Population Mitotic Cells (%),Population Normal (%),Population Pyknosed Nuclei (%),Population Tubulin-Different-Phenotype (%),Total Cell Count
CC(C)Oc1ccc(F)c(-c2cnc(N)c(C(=O)Nc3cnccc3N3CCC[C@@H](C(=O)O)C3)n2)c1,73.33% and 43.75%,9.57% and 11.05%,83.25% and 79.65%,0%,8.33% and 15.33%,26.67% and 56.25%,100%,7.18% and 9.3%,4.02% and 3.65%,418 and 172
CN[C@@H](C)C(=O)N[C@H](C(=O)N1CCC[C@H]1C(=O)Nc1snnc1-c1ccccc1)C1CCCCC1 [GDC-0152],72% and 70%,39% and 18%,44% and 65%,4% and 5%,65% and 73%,27% and 29%,95% and 94%,16% and 15%,76% and 91%,208 and 114

# Same assay, conditions: human, 12 h, 10 µM, compound concentration 10 uM
row,SMILES,Population Mitochondria Different-Phenotype (%)
1,CN[C@@H](C)C(=O)N[C@H](C(=O)N1CCC[C@H]1C(=O)Nc1snnc1-c1ccccc1)C1CCCCC1 [GDC-0152],61% and 70%

# Same assay, conditions: human, 24 h, 1 µM, compound concentration 1 uM
SMILES,Population Apoptotic (%),Population Fragmented Nuclei (%),Population Healthy Nuclei (%),Population Hoechst High Intensity Objects (%),Population Membrane Permeable-Phenotype (%),Population Mitochondria Different-Phenotype (%),Population Mitotic Cells (%),Population Normal (%),Population Pyknosed Nuclei (%),Population Tubulin-Different-Phenotype (%)
CC(C)Oc1ccc(F)c(-c2cnc(N)c(C(=O)Nc3cnccc3N3CCC[C@@H](C(=O)O)C3)n2)c1,38.6% and 34.38%,1.54% and 3.88%,87.45% and 80.58%,0%,0.66% and 4.22%,0% and 3.61%,61.4% and 65.62%,100%,11% and 15.53%,1.1% and 0%
CN[C@@H](C)C(=O)N[C@H](C(=O)N1CCC[C@H]1C(=O)Nc1snnc1-c1ccccc1)C1CCCCC1 [GDC-0152],72% and 85%,21% and 34%,55% and 44%,5% and 8%,20% and 25%,18% and 28%,27% and 14%,94% and 91%,23% and 21%,19% and 27%

# Same assay, conditions: human, 24 h, 1 µM, compound concentration 1 uM
row,SMILES,Total Cell Count
1,CC(C)Oc1ccc(F)c(-c2cnc(N)c(C(=O)Nc3cnccc3N3CCC[C@@H](C(=O)O)C3)n2)c1,518 and 206
2,CN[C@@H](C)C(=O)N[C@H](C(=O)N1CCC[C@H]1C(=O)Nc1snnc1-c1ccccc1)C1CCCCC1 [GDC-0152],196 and 144

# Same assay, conditions: human, 24 h, 10 µM, compound concentration 10 uM
SMILES,Population Apoptotic (%),Population Fragmented Nuclei (%),Population Healthy Nuclei (%),Population Hoechst High Intensity Objects (%),Population Mitotic Cells (%),Population Normal (%),Population Pyknosed Nuclei (%),Population Tubulin-Different-Phenotype (%),Total Cell Count,Population Membrane Permeable-Phenotype (%)
CC(C)Oc1ccc(F)c(-c2cnc(N)c(C(=O)Nc3cnccc3N3CCC[C@@H](C(=O)O)C3)n2)c1,49.3% and 65.52%,11.73% and 11.05%,74.16% and 73.68%,0%,50.7% and 34.48%,100%,14.12% and 15.26%,6.97% and 2.14%,503 and 190,–
CN[C@@H](C)C(=O)N[C@H](C(=O)N1CCC[C@H]1C(=O)Nc1snnc1-c1ccccc1)C1CCCCC1 [GDC-0152],68% and 92%,36% and 20%,43% and 40%,3% and 10%,–,96% and 89%,20% and 38%,59% and 81%,220 and 121,53% and 59%

# Same assay, conditions: human, 24 h, 10 µM, compound concentration 10 uM
row,SMILES,Population Mitochondria Different-Phenotype (%)
1,CN[C@@H](C)C(=O)N[C@H](C(=O)N1CCC[C@H]1C(=O)Nc1snnc1-c1ccccc1)C1CCCCC1 [GDC-0152],59% and 65%

# Same assay, conditions: human, 48 h, 1 µM, compound concentration 1 uM
SMILES,Population Apoptotic (%),Population Fragmented Nuclei (%),Population Healthy Nuclei (%),Population Hoechst High Intensity Objects (%),Population Membrane Permeable-Phenotype (%),Population Mitochondria Different-Phenotype (%),Population Mitotic Cells (%),Population Normal (%),Population Pyknosed Nuclei (%),Population Tubulin-Different-Phenotype (%)
CC(C)Oc1ccc(F)c(-c2cnc(N)c(C(=O)Nc3cnccc3N3CCC[C@@H](C(=O)O)C3)n2)c1,39.13% and 30.56%,2.98% and 4.32%,86.85% and 84.57%,0% and 0.31%,2.04% and 2.92%,0% and 2.55%,60.87% and 69.44%,100% and 99.69%,10.17% and 11.11%,1.65% and 1.82%
CN[C@@H](C)C(=O)N[C@H](C(=O)N1CCC[C@H]1C(=O)Nc1snnc1-c1ccccc1)C1CCCCC1 [GDC-0152],93% and 88%,35%,32% and 30%,8%,16% and 38%,12% and 17%,6% and 11%,91%,32% and 34%,9% and 27%

# Same assay, conditions: human, 48 h, 1 µM, compound concentration 1 uM
row,SMILES,Total Cell Count
1,CC(C)Oc1ccc(F)c(-c2cnc(N)c(C(=O)Nc3cnccc3N3CCC[C@@H](C(=O)O)C3)n2)c1,905 and 325
2,CN[C@@H](C)C(=O)N[C@H](C(=O)N1CCC[C@H]1C(=O)Nc1snnc1-c1ccccc1)C1CCCCC1 [GDC-0152],246 and 170

# Same assay, conditions: human, 48 h, 10 µM, compound concentration 10 uM
SMILES,Population Apoptotic (%),Population Fragmented Nuclei (%),Population Healthy Nuclei (%),Population Hoechst High Intensity Objects (%),Population Membrane Permeable-Phenotype (%),Population Mitotic Cells (%),Population Normal (%),Population Pyknosed Nuclei (%),Population Tubulin-Different-Phenotype (%),Total Cell Count
CC(C)Oc1ccc(F)c(-c2cnc(N)c(C(=O)Nc3cnccc3N3CCC[C@@H](C(=O)O)C3)n2)c1,62.73% and 80.56%,8.71% and 11.34%,63.24% and 58.4%,0%,2.48% and 6.47%,37.27% and 19.44%,100%,28.05% and 30.25%,16.25% and 8.63%,574 and 238
CN[C@@H](C)C(=O)N[C@H](C(=O)N1CCC[C@H]1C(=O)Nc1snnc1-c1ccccc1)C1CCCCC1 [GDC-0152],100% and 98%,47% and 45%,22% and 8%,11% and 14%,39% and 80%,0% and 1%,88% and 85%,29% and 45%,43% and 80%,246 and 138

# Same assay, conditions: human, 48 h, 10 µM, compound concentration 10 uM
row,SMILES,Population Mitochondria Different-Phenotype (%)
1,CN[C@@H](C)C(=O)N[C@H](C(=O)N1CCC[C@H]1C(=O)Nc1snnc1-c1ccccc1)C1CCCCC1 [GDC-0152],39% and 50%
